Results from different studies.
Protocols differ between the studies behind these lines.
ABL1 M351T: Tyrosine-protein kinase ABL1 (ABL1, Homo sapiens, UniProt P00519, M351T)
ABL1 F317I phosphorylated: Tyrosine-protein kinase ABL1, phosphorylated (ABL1, Homo sapiens, UniProt P00519, F317I)
ABL1 H396P non-phosphorylated: Tyrosine-protein kinase ABL1, non-phosphorylated (ABL1, Homo sapiens, UniProt P00519, H396P)
ABL1 F317L phosphorylated: Tyrosine-protein kinase ABL1, phosphorylated (ABL1, Homo sapiens, UniProt P00519, F317L)
ABL1 F317I non-phosphorylated: Tyrosine-protein kinase ABL1, non-phosphorylated (ABL1, Homo sapiens, UniProt P00519, F317I)
ABL1 M351T phosphorylated: Tyrosine-protein kinase ABL1, phosphorylated (ABL1, Homo sapiens, UniProt P00519, M351T)
ABL1 Q252H non-phosphorylated: Tyrosine-protein kinase ABL1, non-phosphorylated (ABL1, Homo sapiens, UniProt P00519, Q252H)

CN(CCCC(F)(F)F)c1nccc(-c2cnn3ncccc23)n1 — remaining binding (ABL1 M351T; binding; 1 µM): 100%
Cc1cnc(Nc2ccc(C(=O)N3CCC(N4CCCC4)CC3)cc2)nc1-c1cc2ccccc2s1 — remaining binding (Tyrosine-protein kinase ABL1, phosphorylated (ABL1, Homo sapiens, UniProt P00519); binding; competition with immobilised ligand; 1 µM): 1.6%
Cc1c(C(=O)O)cc(-c2ccc(C3CCNCC3)cc2)c2ccc(-c3ccc(C(F)(F)F)cc3)cc12 — remaining binding (ABL1 F317I phosphorylated; binding; 1 µM): 100%
O=C(c1ccc(Nc2nccc(-c3cc4ccccc4s3)n2)cc1)N1CCC(N2CCCC2)CC1 — remaining binding (ABL1 F317I phosphorylated; binding; competition with immobilised ligand; 1 µM): 99%
O=S(=O)(NC1CCC(c2cc(F)ccc2F)(S(=O)(=O)c2ccc(Cl)cc2)CC1)C(F)(F)F (centres unmarked) — remaining binding (ABL1 H396P non-phosphorylated; cell-free assay; competition with immobilised ligand; 1 µM): 100%
COc1cnc(Nc2cccc(S(N)(=O)=O)c2)nc1N1CCN(c2ccccc2)CC1 — remaining binding (ABL1 F317L phosphorylated; binding; competition with immobilised ligand; 1 µM): 74%
Nc1ncc2c(n1)-c1c([nH]c3ccc(C#CC4CC4)cc13)CCCC2 — remaining binding (ABL1 F317I non-phosphorylated; binding; competition with immobilised ligand; 1 µM): 84%
CN(C)c1nccc(-c2cnc3ncccn23)n1 — remaining binding (Tyrosine-protein kinase ABL1, non-phosphorylated (ABL1, Homo sapiens, UniProt P00519); binding; competition with immobilised ligand; 1 µM): 84%
CNC(=O)[C@@H]1CC[C@@H](n2c(-c3ccc4cnccc4c3)nc3ccc(C(=O)NCc4cccc(C(N)=O)c4)cc32)C1 — remaining binding (ABL1 H396P non-phosphorylated; binding; competition with immobilised ligand; 1 µM): 86%
C[C@H](c1ccc(F)cc1)N(Cc1cccc(C(=O)O)c1)C(=O)c1cnc2ccccc2c1 — remaining binding (ABL1 F317L phosphorylated; cell-free assay; competition with immobilised ligand; 1 µM): 99%
O=C(NCCCN1CCOCC1)c1ccc(Nc2nccc(-c3cc4ccccc4s3)n2)cc1 — remaining binding (ABL1 F317I non-phosphorylated; binding; competition with immobilised ligand; 1 µM): 100%
COc1ncc2cc3ccccc3nc2c1C#N — remaining binding (ABL1 M351T phosphorylated; cell-free assay; competition with immobilised ligand; 5 µM): 100%
c1cncc(-c2cccc(Nc3nccc(NC4CCCCC4)n3)c2)c1 — remaining binding (Tyrosine-protein kinase ABL1, phosphorylated (ABL1, Homo sapiens, UniProt P00519, H396P); binding; competition with immobilised ligand; 10 µM): 29%
O=C(Nc1c[nH]nc1C(=O)NC1CCNCC1)c1cc(F)cc(F)c1 — remaining binding (ABL1 F317I phosphorylated; binding; competition with immobilised ligand; 1 µM): 85%
C[C@H]1CCN(c2nccc(-c3cnn4ncccc34)n2)C1 — remaining binding (ABL1 M351T; binding; 1 µM): 75%
O=C(NS(=O)(=O)c1ccc(NCC2CCOCC2)c([N+](=O)[O-])c1)c1ccc(N2CCN(Cc3ccc(C(F)(F)F)cc3-c3ccc(Cl)cc3)CC2)cc1Oc1cnc2[nH]ccc2c1 — remaining binding (ABL1 Q252H non-phosphorylated; cell-free assay; competition with immobilised ligand; 1 µM): 100%
N[C@H]1CCN(c2nccc(-c3cnn4ncccc34)n2)C1 — remaining binding (Tyrosine-protein kinase ABL1 (ABL1, Homo sapiens, UniProt P00519, E255K); binding; 1 µM): 98%
O=C(c1ccc(Nc2ncc(Cl)c(-c3cc4ccccc4s3)n2)cc1)N1CCC(N2CCCC2)CC1 — remaining binding (ABL1 F317I non-phosphorylated; binding; competition with immobilised ligand; 1 µM): 74%
Cc1nc(Cc2cccc(C(F)(F)F)c2)sc1-c1ccc(C(N)=O)nc1 — remaining binding (ABL1 Q252H non-phosphorylated; cell-free assay; competition with immobilised ligand; 1 µM): 87%
O=C(c1ccc(Nc2ncc(Cl)c(-c3ccc(Cl)s3)n2)cc1)N1CCC(N2CCCC2)CC1 — remaining binding (ABL1 Q252H non-phosphorylated; binding; competition with immobilised ligand; 1 µM): 1%
C[C@@H](c1ccc(-n2cnc3c(N)ncnc32)cc1)N1CCc2nn(C)c(Cc3ccccc3)c2C1=O — remaining binding (ABL1 M351T phosphorylated; binding; competition with immobilised ligand; 0.1 µM): 49%
CO[C@H]1CC[C@H](CNc2ccc(S(=O)(=O)NC(=O)c3ccc(N4CCN(CC5=C(c6ccc(Cl)cc6)CC(C)(C)CC5)CC4)cc3Oc3cnc4[nH]ccc4c3)cc2[N+](=O)[O-])CC1 — remaining binding (ABL1 F317L phosphorylated; cell-free assay; competition with immobilised ligand; 1 µM): 83%
COc1ccnn2ncc(-c3ccnc(N(C)C)n3)c12 — remaining binding (Tyrosine-protein kinase ABL1 (ABL1, Homo sapiens, UniProt P00519, H396P); binding; 1 µM): 100%
